Data published in PMC3005847 (Biochemistry, 2010).
Where a chain is given by its changes, count along the chain named.

Key:
T. foetus IMPDH R322E [1] = target: T1, T. foetus IMPDH R322E (Tritrichomonas foetus, UniProt P50097, R322E); assay: Multiple-inhibitor kinetics with tiazofurin and ADP, R322E; assay type: biochemical; settings: R322E relative to wild-type
T1 sequence (P50097 1-503 R322E): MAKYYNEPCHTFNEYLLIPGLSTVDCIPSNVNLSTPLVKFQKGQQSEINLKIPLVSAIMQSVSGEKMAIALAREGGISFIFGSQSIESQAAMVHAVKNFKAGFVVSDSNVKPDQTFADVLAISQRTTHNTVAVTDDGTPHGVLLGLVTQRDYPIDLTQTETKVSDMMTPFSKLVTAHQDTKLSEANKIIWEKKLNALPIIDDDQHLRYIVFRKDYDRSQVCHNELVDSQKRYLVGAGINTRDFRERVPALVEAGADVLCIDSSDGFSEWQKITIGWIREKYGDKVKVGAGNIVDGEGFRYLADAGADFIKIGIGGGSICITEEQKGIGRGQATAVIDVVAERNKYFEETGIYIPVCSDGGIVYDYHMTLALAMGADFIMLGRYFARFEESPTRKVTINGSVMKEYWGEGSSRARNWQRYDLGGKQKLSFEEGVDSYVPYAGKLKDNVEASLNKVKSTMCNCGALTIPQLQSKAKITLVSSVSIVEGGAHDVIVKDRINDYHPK
Procedure, shortened: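 Mutant enzymes were expressed in IMPDH-lacking E. coli H712 and purified by IMP-affinity chromatography. Tiazofurin and ADP were varied together in assay buffer (50 mM Tris-Cl pH 8.0, 100 mM KCl, 1 mM DTT) at 25 °C. NADH formation was followed at 340 nm. Initial velocities were fitted to a two-inhibitor equation giving Ki, Kj and interaction constant α.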

T. foetus IMPDH R322A = target: T2, T. foetus IMPDH R322A (Tritrichomonas foetus, UniProt P50097, R322A); assay: Steady-state kinetics, R322A; assay type: biochemical; settings: read-out: Km NAD^+, pH 8.0, 25 °C
T2 sequence (P50097 1-503 R322A): T1 sequence (P50097 1-503 R322E) with E322A

[2] = target: T3, T. foetus IMPDH wild-type (Tritrichomonas foetus, UniProt P50097); assay: Equilibrium dissociation constant by intrinsic protein fluorescence, wild-type; assay type: binding; settings: corrected for non-specific quenching, assay buffer, 25 °C
T. foetus IMPDH E323A = target: T4, T. foetus IMPDH E323A (Tritrichomonas foetus, UniProt P50097, E323A); assay: Steady-state kinetics, E323A; assay type: biochemical; settings: read-out: Km NAD^+, pH 8.0, 25 °C
T4 sequence (P50097 1-503 E323A): T1 sequence (P50097 1-503 R322E) with E322R, E323A

[3] = target: T3, T. foetus IMPDH wild-type; settings: cited from earlier work
T. foetus IMPDH Q324A = target: T5, T. foetus IMPDH Q324A (Tritrichomonas foetus, UniProt P50097, Q324A); assay: Steady-state kinetics, Q324A; assay type: biochemical
T5 sequence (P50097 1-503 Q324A): T1 sequence (P50097 1-503 R322E) with E322R, Q324A

T. foetus IMPDH R322E [4] = target: T1, T. foetus IMPDH R322E; assay: Steady-state kinetics, R322E; assay type: biochemical; settings: read-out: Km NAD^+, pH 8.0, 25 °C
Procedure, shortened: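 Mutant enzyme was expressed in IMPDH-deficient E. coli H712 and IMP-affinity purified. Assay buffer was 50 mM Tris-Cl pH 8.0, 100 mM KCl, 1 mM DTT, at 25 °C. NADH production was monitored at 340 nm (ε = 6.22 mM−1cm−1). Initial velocities were fitted to Michaelis–Menten or to a form with uncompetitive substrate inhibition, giving Km.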

T. foetus IMPDH R322E [5] = target: T1, T. foetus IMPDH R322E; assay: Equilibrium dissociation constant by intrinsic protein fluorescence, R322E; assay type: binding; settings: assay buffer, 25 °C
Procedure, shortened: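 NAD+ titrated into 0.2–0.3 µM R322E enzyme. The enzyme was expressed in IMPDH-deficient E. coli H712 and IMP-affinity purified. Assay buffer was 50 mM Tris-Cl pH 8.0, 100 mM KCl, 1 mM DTT, at 25 °C. Intrinsic protein fluorescence read at ex 295 / em 344 nm, corrected for inner-filter effect. Nonspecific quenching measured by titrating ligand into L-tryptophan. Kd taken from the corrected binding curve.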

| Compound | Decrease in affinity of tiazofurin caused by the mutation (factor) (T. foetus IMPDH R322E [1]) | Km (T. foetus IMPDH R322A) | Kd [2] | Km (T. foetus IMPDH E323A) | Km ([3]; read-out: Km NAD^+) | Kii NAD^+ ([3]; uncompetitive substrate inhibition) | Km (T. foetus IMPDH Q324A; read-out: Km NAD^+, pH 8.0, 25 °C) | Kii NAD^+ (T. foetus IMPDH Q324A; uncompetitive substrate inhibition, pH 8.0, 25 °C) | Km (T. foetus IMPDH R322E [4]) | Kd (T. foetus IMPDH R322E [5]) |
| --- | --- | --- | --- | --- | --- | --- | --- | --- | --- | --- |
| NC(=O)c1csc([C@@H]2O[C@H](CO)[C@@H](O)[C@H]2O)n1 [TAZ, tiazofurin] | > 3 | – | – | – | – | – | – | – | – | – |
| NC(=O)c1ccc[n+]([C@@H]2O[C@H](COP(=O)([O-])OP(=O)(O)OC[C@H]3O[C@@H](n4cnc5c(N)ncnc54)[C@H](O)[C@@H]3O)[C@@H](O)[C@H]2O)c1 [NAD^+] | – | 910 ± 90 µM | 27 ± 6 µM | 300 ± 20 µM | 150 ± 30 µM | 7 ± 2 mM | 120 ± 20 µM | 2.4 ± 0.3 mM | 2600 ± 700 µM | 37 ± 10 µM |
